Source: ChEMBL document CHEMBL1629622, “Isolation of VanB-type Enterococcus faecalis strains from nosocomial infections: first report of the isolation and identification of the pheromone-responsive plasmids pMG2200, Encoding VanB-type vancomycin resistance and a Bac41-type bacteriocin, and pMG2201, encoding erythromycin resistance and …” (2009)
In brackets after ≈: the same amount, converted by molar mass. Activity calls are given as the source filed them. No cut-off for these calls is given here. Residues, ends and D or L forms follow the SMILES beside them.

Tests used:
Enterococcus faecalis [1] = test: Induction of aggregation of Enterococcus faecalis JH2SS harboring pMG2200 at 100 ng/ml; format: functional, organism-based
Procedure, shortened: (§1)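 Donor E. faecalis JH2SS carrying the plasmid, exposed 2 h to synthetic pheromone (cAD1, cPD1, cCF10, cOB1 or cAM373 at 100 ng/ml) or to FA2-2 culture filtrate. Aggregation (clumping) of cells scored visually afterwards. A short 10-min mating with FA2-2 followed induction.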

Enterococcus faecalis [2] = test: Induction of aggregation of Enterococcus faecalis JH2SS harboring pMG2201 at 100 ng/ml; format: functional, organism-based; procedure, shortened: as §1
Enterococcus faecalis [3] = test: Antimicrobial activity against Enterococcus faecalis NKH1 harboring pMG2200-like plasmid after 24 hrs by agar dilution method; format: functional; conditions: NKH1, 24 h
Procedure, shortened: (§2)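 Agar dilution MICs on clinical E. faecalis isolates. Overnight Mueller-Hinton broth culture diluted 100-fold; ~5 × 10^5 cells inoculated onto Mueller-Hinton medium holding a concentration series of each drug. Incubated at 37°C and read at 24 h. Testing and interpretation follow CLSI (NCCLS) standards, with E. faecium ATCC 9790 as control strain.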

Enterococcus faecalis [4] = test: Antimicrobial activity against Enterococcus faecalis NKH2 harboring pMG2200-like and pMG2201-like plasmids after 24 hrs by agar dilution method; format: functional; conditions: NKH2, 24 h; procedure, shortened: as §2
Enterococcus faecalis [5] = test: Antimicrobial activity against Enterococcus faecalis NKH3 harboring pMG2200-like and pMG2201-like plasmids after 24 hrs by agar dilution method; format: functional; conditions: NKH3, 24 h; procedure, shortened: as §2
Enterococcus faecalis [6] = test: Antimicrobial activity against Enterococcus faecalis NKH4 harboring pMG2200-like and pMG2201-like plasmids after 24 hrs by agar dilution method; format: functional; conditions: NKH4, 24 h; procedure, shortened: as §2
Enterococcus faecalis [7] = test: Antimicrobial activity against Enterococcus faecalis NKH5 harboring pMG2200-like plasmid after 24 hrs by agar dilution method; format: functional; conditions: NKH5, 24 h; procedure, shortened: as §2
Enterococcus faecalis [8] = test: Antimicrobial activity against Enterococcus faecalis NKH6 harboring pMG2200-like and pMG2201-like plasmids after 24 hrs by agar dilution method; format: functional; conditions: NKH6, 24 h; procedure, shortened: as §2
Enterococcus faecalis [9] = test: Antimicrobial activity against Enterococcus faecalis NKH7 harboring pMG2200-like plasmid after 24 hrs by agar dilution method; format: functional; conditions: NKH7, 24 h; procedure, shortened: as §2
Enterococcus faecalis [10] = test: Antimicrobial activity against Enterococcus faecalis NKH8 harboring pMG2200-like and pMG2201-like plasmids after 24 hrs by agar dilution method; format: functional; conditions: NKH8, 24 h; procedure, shortened: as §2
Enterococcus faecalis [11] = test: Antimicrobial activity against Enterococcus faecalis NKH9 harboring pMG2200-like and pMG2201-like plasmids after 24 hrs by agar dilution method; format: functional; conditions: NKH9, 24 h; procedure, shortened: as §2
Enterococcus faecalis [12] = test: Antimicrobial activity against Enterococcus faecalis NKH10 harboring pMG2200-like and pMG2201-like plasmids after 24 hrs by agar dilution method; format: functional; conditions: NKH10, 24 h; procedure, shortened: as §2
Enterococcus faecalis [13] = test: Antimicrobial activity against Enterococcus faecalis NKH11 harboring pMG2200-like plasmid after 24 hrs by agar dilution method; format: functional; conditions: NKH11, 24 h; procedure, shortened: as §2
Enterococcus faecalis [14] = test: Antimicrobial activity against Enterococcus faecalis NKH12 harboring pMG2200-like and pMG2201-like plasmids after 24 hrs by agar dilution method; format: functional; conditions: NKH12, 24 h; procedure, shortened: as §2
Enterococcus faecalis [15] = test: Antimicrobial activity against Enterococcus faecalis NKH13 harboring pMG2200-like and pMG2201-like plasmids after 24 hrs by agar dilution method; format: functional; conditions: NKH13, 24 h; procedure, shortened: as §2
Enterococcus faecalis [16] = test: Antimicrobial activity against Enterococcus faecalis NKH14 harboring pMG2200-like and pMG2201-like plasmids after 24 hrs by agar dilution method; format: functional; conditions: NKH14, 24 h; procedure, shortened: as §2
Enterococcus faecalis [17] = test: Antimicrobial activity against Enterococcus faecalis NKH15 harboring pMG2200-like and pMG2201-like plasmids after 24 hrs by agar dilution method; format: functional; conditions: NKH15, 24 h; procedure, shortened: as §2
Enterococcus faecalis [18] = test: Antimicrobial activity against Enterococcus faecalis NKH16 harboring pMG2200-like plasmid after 24 hrs by agar dilution method; format: functional; conditions: NKH16, 24 h; procedure, shortened: as §2
Enterococcus faecalis [19] = test: Antimicrobial activity against Enterococcus faecalis NKH17 harboring pMG2200-like plasmid after 24 hrs by agar dilution method; format: functional; conditions: NKH17, 24 h; procedure, shortened: as §2
Enterococcus faecalis [20] = test: Antimicrobial activity against Enterococcus faecalis NKH18 harboring pMG2200-like and pMG2201-like plasmids after 24 hrs by agar dilution method; format: functional; conditions: NKH18, 24 h; procedure, shortened: as §2

Row | Compound | Activity (Enterococcus faecalis [1]) | Activity (Enterococcus faecalis [2]) | MIC (Enterococcus faecalis [3]) | MIC (Enterococcus faecalis [4]) | MIC (Enterococcus faecalis [5]) | MIC (Enterococcus faecalis [6]) | MIC (Enterococcus faecalis [7]) | MIC (Enterococcus faecalis [8]) | MIC (Enterococcus faecalis [9]) | MIC (Enterococcus faecalis [10]) | MIC (Enterococcus faecalis [11]) | MIC (Enterococcus faecalis [12]) | MIC (Enterococcus faecalis [13]) | MIC (Enterococcus faecalis [14]) | MIC (Enterococcus faecalis [15]) | MIC (Enterococcus faecalis [16]) | MIC (Enterococcus faecalis [17]) | MIC (Enterococcus faecalis [18]) | MIC (Enterococcus faecalis [19]) | MIC (Enterococcus faecalis [20])
1 | CSCC[C@H](NC(=O)[C@@H](NC(=O)[C@H](CC(C)C)NC(=O)[C@@H](N)Cc1ccccc1)C(C)C)C(=O)N[C@@H](Cc1ccccc1)C(=O)N[C@@H](CC(C)C)C(=O)N[C@@H](CO)C(=O)NCC(=O)O (H-FLVMFLSG-OH) | inactive | inactive |  |  |  |  |  |  |  |  |  |  |  |  |  |  |  |  |  | 
2 | CC[C@H]1OC(=O)[C@H](C)[C@@H](O[C@H]2C[C@@](C)(OC)[C@@H](O)[C@H](C)O2)[C@H](C)[C@@H](O[C@@H]2O[C@H](C)C[C@H](N(C)C)[C@H]2O)[C@](C)(O)C[C@@H](C)C(=O)[C@H](C)[C@@H](O)[C@]1(C)O [ERYTHROMYCIN] |  |  | 0.25 µg/mL (≈ 0.341 µM) | > 1020 µg/mL | > 1020 µg/mL | > 1020 µg/mL | 0.125 µg/mL (≈ 0.17 µM) | > 1020 µg/mL | 0.125 µg/mL (≈ 0.17 µM) | > 1020 µg/mL | > 1020 µg/mL | > 1020 µg/mL | 0.125 µg/mL (≈ 0.17 µM) | > 1020 µg/mL | > 1020 µg/mL | > 1020 µg/mL | > 1020 µg/mL | 0.125 µg/mL (≈ 0.17 µM) | 0.125 µg/mL (≈ 0.17 µM) | > 1020 µg/mL
3 | O=C(O)c1cn(C2CC2)c2cc(N3CCNCC3)c(F)cc2c1=O [CIPROFLOXACIN] |  |  | 64 µg/mL (≈ 193 µM) | 64 µg/mL (≈ 193 µM) | 64 µg/mL (≈ 193 µM) | 64 µg/mL (≈ 193 µM) | 64 µg/mL (≈ 193 µM) | 64 µg/mL (≈ 193 µM) | 64 µg/mL (≈ 193 µM) | 64 µg/mL (≈ 193 µM) | 64 µg/mL (≈ 193 µM) | 64 µg/mL (≈ 193 µM) | 64 µg/mL (≈ 193 µM) | 64 µg/mL (≈ 193 µM) | 64 µg/mL (≈ 193 µM) | 64 µg/mL (≈ 193 µM) | 64 µg/mL (≈ 193 µM) | 64 µg/mL (≈ 193 µM) | 64 µg/mL (≈ 193 µM) | 64 µg/mL (≈ 193 µM)
4 | O=C(N[C@H](CO)[C@H](O)c1ccc([N+](=O)[O-])cc1)C(Cl)Cl [CHLORAMPHENICOL] |  |  | 8 µg/mL (≈ 24.8 µM) | 8 µg/mL (≈ 24.8 µM) | 8 µg/mL (≈ 24.8 µM) | 8 µg/mL (≈ 24.8 µM) | 4 µg/mL (≈ 12.4 µM) | 8 µg/mL (≈ 24.8 µM) | 4 µg/mL (≈ 12.4 µM) | 8 µg/mL (≈ 24.8 µM) | 8 µg/mL (≈ 24.8 µM) | 8 µg/mL (≈ 24.8 µM) | 8 µg/mL (≈ 24.8 µM) | 8 µg/mL (≈ 24.8 µM) | 8 µg/mL (≈ 24.8 µM) | 8 µg/mL (≈ 24.8 µM) | 8 µg/mL (≈ 24.8 µM) | 4 µg/mL (≈ 12.4 µM) | 4 µg/mL (≈ 12.4 µM) | 8 µg/mL (≈ 24.8 µM)
5 | CC(C)C[C@H](NC(=O)[C@@H](NC(=O)[C@H](C)NC(=O)[C@@H](N)C(C)C)C(C)C)C(=O)N[C@H](C(=O)N[C@@H](CC(C)C)C(=O)NCC(=O)N[C@@H](C)C(=O)O)C(C)C (H-VAVLVLGA-OH) | inactive | inactive |  |  |  |  |  |  |  |  |  |  |  |  |  |  |  |  |  | 
6 | CN[C@H](CC(C)C)C(=O)N[C@H]1C(=O)N[C@@H](CC(N)=O)C(=O)N[C@H]2C(=O)N[C@H]3C(=O)N[C@H](C(=O)N[C@H](C(=O)O)c4cc(O)cc(O)c4-c4cc3ccc4O)[C@H](O)c3ccc(c(Cl)c3)Oc3cc2cc(c3O[C@@H]2O[C@H](CO)[C@@H](O)[C@H](O)[C@H]2O[C@H]2C[C@](C)(N)[C@H](O)[C@H](C)O2)Oc2ccc(cc2Cl)[C@H]1O [VANCOMYCIN] |  |  | 128 µg/mL (≈ 88.3 µM) | 256 µg/mL (≈ 177 µM) |  |  |  |  |  | 256 µg/mL (≈ 177 µM) | 256 µg/mL (≈ 177 µM) | 256 µg/mL (≈ 177 µM) |  | 256 µg/mL (≈ 177 µM) | 256 µg/mL (≈ 177 µM) | 256 µg/mL (≈ 177 µM) |  |  | 32 µg/mL (≈ 22.1 µM) | 
7 | CC[C@H](C)[C@H](NC(=O)[C@H](C)N)C(=O)N[C@@H](Cc1ccccc1)C(=O)N[C@H](C(=O)N[C@@H](CC(C)C)C(=O)N[C@@H](C)C(=O)N[C@@H](CO)C(=O)O)[C@@H](C)CC (H-AIFILAS-OH) | inactive | inactive |  |  |  |  |  |  |  |  |  |  |  |  |  |  |  |  |  | 
